Results pooled from the literature.
Lines come from different studies, so protocols differ.
Target: LIM domain kinase 2 (LIMK2, Homo sapiens, UniProt P53671)

With `C[C@@H](c1ccc(-n2cnc3c(N)ncnc32)cc1)N1CCc2nn(C)c(Cc3ccccc3)c2C1=O` the remaining binding was 25% (binding; competition with immobilised ligand; 0.1 µM).
With `c1cncc(-c2cccc(Nc3nccc(NC4CCCCC4)n3)c2)c1` the remaining binding was 45% (binding; competition with immobilised ligand; 10 µM).
The remaining binding of `FC(F)(F)Oc1cccc(-c2cnc3ccc(-c4ccncc4)nn23)c1` is reported as 69% (cell-free assay; competition with immobilised ligand; 5 µM).
`CN(CCCC(F)(F)F)c1nccc(-c2cnn3ncccc23)n1` has a remaining binding of 95% (binding; 1 µM).
`CNC(=O)[C@@H]1CC[C@@H](n2c(-c3ccc4cnccc4c3)nc3ccc(C(=O)NCc4cccc(C(N)=O)c4)cc32)C1` has a remaining binding of 100% (binding; competition with immobilised ligand; 1 µM).
For `CN(C)c1ncnc(-c2ccc3nc(Nc4cc(CN5CCN(C(=O)CC(F)(F)F)CC5)ccn4)[nH]c3c2)c1Cl`, the remaining binding was 100% (cell-free assay; competition with immobilised ligand; 1 µM).
With `O=C(c1ccc(Nc2nccc(-c3cc4ccccc4s3)n2)cc1)N1CCC(N2CCCC2)CC1` the remaining binding was 47% (binding; competition with immobilised ligand; 1 µM).
`Cc1cnn2ncc(-c3ccnc(N(C)C)n3)c2c1` has a remaining binding of 94% (binding; 1 µM).
`O=C(NCCCN1CCOCC1)c1ccc(Nc2ncc(Cl)c(-c3ccc(Cl)s3)n2)cc1` has a remaining binding of 83% (binding; competition with immobilised ligand; 1 µM).
`CN(C)c1nccc(-c2cnn3ncccc23)n1` has a remaining binding of 97% (binding; 1 µM).
For `CC1=C(C#N)[C@@H](c2ccc3[nH]nc(C)c3c2)C(C#N)=C(c2ccc(Cl)cc2)N1`, the remaining binding was 91.1% (cell-free assay; competition with immobilised ligand; 1 µM).
With `CC1CCCN1c1nccc(-c2cnn3ncccc23)n1` (stereo not shown) the remaining binding was 96% (binding; 1 µM).
`CC1=C(C#N)C(c2ccc3c(c2)c(NC(=O)c2ccccc2C)nn3C)C(C#N)=C(C)N1` gave a remaining binding of 99% (cell-free assay; competition with immobilised ligand; 1 µM).
`Cc1cnc(Nc2ccc(C(=O)N3CCC(N4CCCC4)CC3)cc2)nc1-c1cc2ccccc2s1` has a remaining binding of 30% (binding; competition with immobilised ligand; 1 µM).
`CNCc1ccccc1-c1csc([C@@H](C)Nc2nc(C)nc3cc(OC)c(OC)cc23)c1` gave a remaining binding of 96% (cell-free assay; competition with immobilised ligand; 1 µM).
With `O=C(Nc1c[nH]nc1C(=O)NC1CCNCC1)c1cc(F)cc(F)c1` the remaining binding was 97% (binding; competition with immobilised ligand; 1 µM).
The remaining binding of `CN(C)C(=O)Cn1cc(-c2nc(C3(c4ccc(-c5cnc(N)nc5)cc4)CC3)no2)cn1` is reported as 85% (cell-free assay; competition with immobilised ligand; 1 µM).
The remaining binding of `F[C@@H]1CCN(c2nccc(-c3cnn4ncccc34)n2)C1` is reported as 85% (binding; 1 µM).
For `CC(=O)N1CCC(c2ccc(C(=O)NC3=NCCN3)cc2C(F)(F)F)CC1`, the remaining binding was 98% (cell-free assay; competition with immobilised ligand; 1 µM).
With `C[C@@H]1CCN(c2nccc(-c3cnn4ncccc34)n2)C1` the remaining binding was 87% (binding; 1 µM).
`O=C(Nc1ccc(Oc2ccc(F)cc2)cc1)N1CCc2ncccc2[C@H]1c1ccc(F)cc1` gave a remaining binding of 93% (cell-free assay; competition with immobilised ligand; 1 µM).
For `N[C@H]1CCN(c2nccc(-c3cnn4ncccc34)n2)C1`, the remaining binding was 100% (binding; 1 µM).
